# Assay results published in ChEMBL document CHEMBL4270516, “Screening serine/threonine and tyrosine kinase inhibitors for histidine kinase inhibition” (Bioorg Med Chem, 2018).
# Active and inactive are the calls of the source. No cut-off for these calls is given here.
# Assays:
# [1] = Inhibition of Thermotoga maritima HK853 autophosphorylation using compound at non-aggregating concentration after 30 mins in presence of [gamma-33P]-ATP by phosphorescence-based assay
# In short: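 Coupled competition-aggregation assay with HK853 (T. maritima) and VicK (S. pneumoniae); enzymatic autophosphorylation followed with [γ-33P]ATP.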
# [2] = tested on: Thermotoga maritima; assay: Inhibition of ADP-BODIPY binding to Thermotoga maritima HK853 at 100 uM by fluorescence polarization assay
# [3] = Inhibition of ADP-BODIPY binding to Thermotoga maritima HK853 in presence of Triton X-100 by fluorescence polarization assay
# [4] = Inhibition of ADP-BODIPY binding to Thermotoga maritima HK853 by fluorescence polarization assay
# [5] = tested on: Sensor histidine kinase VicK/WalK (Streptococcus pneumoniae); assay: Induction of Streptococcus pneumoniae VicK aggregation up to 500 uM in presence of glutaraldehyde by PAGE analysis
# [6] = tested on: Thermotoga maritima; assay: Induction of Thermotoga maritima HK853 aggregation up to 500 uM in presence of glutaraldehyde by PAGE analysis
# [7] = tested on: Staphylococcus aureus; assay: Antibiofilm activity against methicillin-sensitive Staphylococcus aureus MSSA 447 at 112.5 to 500 uM after 18 hrs by crystal violet staining-based assay; format: functional, organism-based
# In short: (§1)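 Biofilm formation by S. aureus and P. aeruginosa quantified by crystal violet staining, compared against DMSO-treated bacteria.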
# [8] = tested on: Pseudomonas aeruginosa; assay: Antibiofilm activity against methicillin-sensitive Pseudomonas aeruginosa PAO1 at 112.5 to 500 uM after 18 hrs by crystal violet staining-based assay; format: functional, organism-based; in short: as §1
# [9] = tested on: Staphylococcus aureus; assay: Bactericidal activity against methicillin-sensitive Staphylococcus aureus MSSA 447 at 400 uM after 18 hrs by resazurin-dye based fluorescence assay; format: functional, organism-based
# In short: (§2)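 Viability of methicillin-sensitive S. aureus and P. aeruginosa after treatment, judged by optical density and resazurin indicator dye relative to a DMSO control.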
# [10] = tested on: Pseudomonas aeruginosa; assay: Bactericidal activity against methicillin-sensitive Pseudomonas aeruginosa PAO1 at 400 uM after 18 hrs by resazurin-dye based fluorescence assay; format: functional, organism-based; in short: as §2
# [11] = Inhibition of ADP-BODIPY binding to Thermotoga maritima HK853 after day 1 by fluorescence polarization assay
# [12] = Inhibition of ADP-BODIPY binding to Thermotoga maritima HK853 after day 2 by fluorescence polarization assay
Compound,IC50 [1],inhibition [2],IC50 [3],IC50 [4],Activity [5],Activity [6],also measured
Nc1ncnc2c1ncn2[C@@H]1O[C@H](COP(=O)(O)OP(=O)(O)NP(=O)(O)O)[C@@H](O)[C@H]1O,48.2 µM,–,–,–,–,–,–
Fc1ccc(-c2c(-c3ccncc3)[nH]c3cccnc23)cc1,–,6.5%,–,–,–,–,–
Cc1cc(C)c2c(n1)sc1c(N)ncnc12,99 µM,73.7%,42.2 µM,38.3 µM,–,–,–
Fc1ccc(-c2c(-c3ccncc3)n(CCN3CCOCC3)c3cccnc23)cc1,–,4.8%,–,–,–,–,–
OCCn1c(-c2ccncc2)c(-c2ccc(F)cc2)c2ncccc21,–,5.8%,–,–,–,–,–
Cn1c(-c2ccncc2)c(-c2ccc(F)cc2)c2ncccc21,–,15%,–,–,–,–,–
Nc1ncnc2c1ncn2[C@@H]1O[C@H](COP(=O)(O)OP(=O)(O)O)[C@@H](O)[C@H]1O [ADENOSINE DIPHOSPHATE],13.7 µM,–,–,–,–,–,–

# The next lines start with results.
IC50 [1],inhibition [2],IC50 [3],IC50 [4],Activity [5],Activity [6],Compound,also measured
106 µM,74.7%,15.2 µM,19.1 µM,Active,Active,CNc1ncc2cc(Oc3ccc(F)cc3F)c(=O)n(C)c2n1,–
–,79.2%,24.4 µM,21.9 µM,Active,Active,Cn1cc(C2=C(c3cccc(NCC(O)CO)c3)C(=O)NC2=O)c2cc(Cl)ccc21 (stereo unspecified),–
–,66.3%,13 µM,12 µM,Active,Active,COc1cc[nH]c1/C=C1\C(=O)Nc2ccc([N+](=O)[O-])c(C3CC[C@@H](O)C3)c21 (stereo partly specified),–
282 µM,65.5%,12 µM,12 µM,Active,Active,O=C1N=C(N[C@H](CO)c2ccccc2)S/C1=C\c1ccc2ncccc2c1,–
–,98.1%,160 µM,26.2 µM,Active,Active,O=[N+]([O-])c1ccc2c(c1)C(c1ccccc1Cl)=Nc1c[nH]nc1N2,–
101 µM,79.9%,22.5 µM,23.7 µM,–,–,Fc1ccc(-c2c(-c3ccncc3)[nH]c3nccnc23)cc1,Activity [7]: inactive; Activity [8]: inactive; Activity [9]: inactive; Activity [10]: inactive; IC50 [11]: 2.7 µM; IC50 [12]: 6.26 µM
–,81.2%,> 300 µM,96 µM,Active,Active,O=C1C(c2c[nH]c3ccccc23)=C(c2c[nH]c3ccccc23)C(=O)N1O,–
124 µM,90.1%,27.1 µM,21.6 µM,–,–,CONC1=NC(=O)/C(=C/c2ccc3ncccc3c2)S1,–
